Assay outcomes (PubChem)
OX1R antag-1 – antagonists of human orexin 1 receptor; AID 434989; CHO/OX1R cells, Fluo-8 calcium fluorescence, orexin A; 330,000 compounds, 0.43% hits; O43613; inhibition, % at 5 µM;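 active = inhibition above its plate's threshold, mean inhibition of all tested compounds on the plate plus 3 SD, cut at about 37% in these data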
Target sequence (O43613 whole entry, looked up): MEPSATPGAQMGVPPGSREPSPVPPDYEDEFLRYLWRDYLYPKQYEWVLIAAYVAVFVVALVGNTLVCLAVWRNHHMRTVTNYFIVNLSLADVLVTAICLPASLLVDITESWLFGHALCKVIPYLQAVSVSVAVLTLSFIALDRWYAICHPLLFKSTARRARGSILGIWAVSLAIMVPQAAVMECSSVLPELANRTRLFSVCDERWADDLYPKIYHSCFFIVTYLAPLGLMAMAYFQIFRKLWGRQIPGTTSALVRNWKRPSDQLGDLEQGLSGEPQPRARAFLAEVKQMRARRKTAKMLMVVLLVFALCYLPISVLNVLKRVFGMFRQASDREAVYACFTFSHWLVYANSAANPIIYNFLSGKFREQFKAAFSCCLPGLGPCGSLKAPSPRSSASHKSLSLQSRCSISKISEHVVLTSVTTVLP
TAAR1 antag – antagonists of human TAAR1. Q96RJ0. CHO RD-HGA16 TAAR1, Fluo-8 calcium fluorescence, antagonist. inhibition, % at 3 µM. 360,000 compounds, 1.5% hits. AID 624466;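 active = inhibition above a per-plate cutoff, the mean inhibition of test compounds on that plate plus 3 SD, cut at about 49% in these data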
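Assay system: RD-HGA16 CHO cells with stable hTAAR1 and Gα16 / Reagent: EC80 β-phenethylamine stimulus / Doses: 3 µM, single point / Timing: dye loading 75 min at 37 °C, then 30 min room temperature / Measured by: Fluo-8 intracellular calcium dye fluorescence, real-time kinetic reads / Controls: vehicle wells and EC80 agonist wells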
CHO parental Ca – signal in parental CHO cells, OX1R antagonist counter-screen | parental CHO-K1, ATP-induced calcium, Fluo-8 fluorescence | inhibition, % at 5.6 µM | 330,000 compounds, 0.63% hits | AID 463079;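 active = inhibition above that plate's mean sample inhibition plus 3 SD, cut at about 26% in these data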
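Material – parental CHO cells · Reagent – ATP stimulus · Compound – single nominal dose of 5.6 µM per compound · Detection – Fluo-8 fluorescence · Read-out basis – percent inhibition of calcium signal · Controls – ATP-challenged DMSO wells low, unchallenged DMSO wells high · Repeats – no replicates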
OX1R antag-2 – OX1R (human) antagonism. OX1R-expressing cells, FRET antagonist read-out. inhibition, % at 6.6 µM. 330,000 compounds, 1.8% hits. AID 485270; in the data active = inhibition mostly above about 38%, no sharp cut-off; inactive = mostly below about 40%
TAAR1 agonist – human TAAR1 agonism | Q96RJ0 | CHO RD-HGA16 TAAR1, Fluo-8 calcium fluorescence; vehicle wells 0%, saturating PEA agonist 100% | activation, % at 3 µM | 360,000 compounds, 0.99% hits | AID 624467;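 active = activation above the mean activation of all test compounds in the run plus 3 SD, cut at about 38% in these data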
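Signal – calcium-sensitive Fluo-8 signal, excitation 470-495, emission 515-575 nm · System – RD-HGA16 (CHO) cells co-expressing Gα16 and hTAAR1 · Incubation – 17-24 h seeding, 75 min 37 °C dye, 30 min RT · Compound dosing – 3 µM single concentration · Repeats – no replicates (n 1)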
GPR7 antag – antagonists of human GPR7 (neuropeptides B/W receptor 1) | 290,000 compounds, 1.1% hits | AID 1861 | GPR7-expressing cells, fluorescence antagonist assay | inhibition, % at 4.4 µM; in the data active = inhibition above about 16%, passing the limit was not always enough;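 also: cells stimulated with the agonist NPW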
Numbers stand for hits; . = inactive; / = no result shown. Hits are enriched below; roughly 4.6% of the tested compounds scored in any of these assays.

SMILES | OX1R antag-1 | TAAR1 antag | CHO parental Ca | OX1R antag-2 | TAAR1 agonist | GPR7 antag
Cc1cccc(C)c1NC(=O)c1ccc([N+](=O)[O-])s1 | . | . | . | . | . | .
CCNC(=O)C1CCCN(C(=O)c2cnc3ccccc3n2)CC1 (stereo unspecified) | / | . | / | / | . | /
Cn1c(=O)c2c(ncn2CC(=O)Nc2nc(-c3ccc(F)c(F)c3)cs2)n(C)c1=O | . | . | 99 | . | . | .
CC(C)[C@H](NC(=O)c1cccs1)C(=O)N1CCC[C@H]1C(=O)NCc1ccccc1 | / | . | / | / | . | /
CCOC(=O)C1=CCN(S(=O)(=O)c2ccccc2)C1c1ccc(Cl)cc1 (stereo unspecified) | / | . | / | / | . | /
COC(=O)C1=C(C)N(C)C(=NCc2ccc(OC)cc2)NC1c1cccc(C(F)(F)F)c1 (stereo unspecified) | / | . | / | / | . | /
CC(C)(C)c1ccc(OCc2ccc(C(=O)N/N=C/c3ccc(O)c(O)c3)cc2)cc1 | . | 53.0 | . | . | . | .
CC(=O)C1=C(C)N(Cc2ccc(Cl)cc2)C(=S)NC1c1ccc(Cl)cc1 (stereo unspecified) | / | . | / | / | . | /
CCN(CC)S(=O)(=O)c1ccc(OC(C)C)c(NC(=O)c2c3c(nc4ccccc24)CCN(Cc2ccccc2)C3)c1 | . | 55 | . | . | . | .
NC(CSC1(c2ccc(Cl)cc2)c2ccccc2-c2ccccc21)C(=O)O (stereo unspecified) | / | . | / | / | . | /
O=c1c2ccccc2ncn1-c1cccc([N+](=O)[O-])c1 | . | . | . | . | . | /
CCc1c(-c2ccc(OC)c(OC)c2)ncn1CCc1ccccc1OC | / | . | / | / | . | /
Cc1ccccc1C(=O)Nc1ccc(N2CCCC2)cc1 | . | 54 | . | . | . | .
CCC(=O)N1CCc2cc(S(=O)(=O)NCCC(=O)N3CC=C(c4ccccc4)CC3)ccc21 | . | . | . | 55.4 | . | .
COc1ccc(CNC(=O)Nc2ccc(C)cc2)cc1 | . | . | 37 | . | . | .
CC(C)(C)S(=O)N1Cc2cc(C(=O)NCCCN3CCOCC3)nc(-c3cccc(-c4cc5ccccc5o4)c3)c2[C@@H]1CCO (stereo partly specified) | / | 55 | / | / | . | /
CC1(C(=O)NS(=O)(=O)c2cccs2)CCN1C(=O)CC1CCCCC1 (stereo unspecified) | / | . | / | / | . | /
O=C(CCCN1C(=O)/C(=C\c2ccccc2)SC1=S)N1CCOCC1 | 46 | . | 33 | . | . | /
COc1ccc(-c2cc(-c3c(O)c(OC)c4occc4c3OC)[nH]n2)cc1OC | 62 | . | . | 70 | . | .
O=C(C(=O)N1CCC(CNS(=O)(=O)c2cc(C(F)(F)F)cc(C(F)(F)F)c2)CC1)c1cccs1 | / | . | / | / | . | /
c1ccc(-c2cc(CSc3nc4ccccc4[nH]3)on2)cc1 | 75 | . | 44 | 89 | . | .
FC(F)Sc1ccc(NC(=S)N2CCN(c3ccccn3)CC2)cc1 | / | . | / | / | . | .
COc1ccccc1C(=O)NCCC(=O)Nc1ccc(OC(F)(F)F)cc1 | . | . | . | . | . | .
COc1ccc(C(=O)/C=C/C(=O)N(CC(=O)NC2CCCCC2)Cc2ccccc2)c(O)c1 | / | 66 | / | / | 41 | .
Clc1ccc(SCCOCCN2CCc3ccccc3C2)cc1 | . | . | . | . | 38.0 | .
SMILES | OX1R antag-1 | TAAR1 antag | CHO parental Ca | OX1R antag-2 | TAAR1 agonist | GPR7 antag
CCNc1nnc(SCC(=O)NC2CCCCCC2)s1 | / | . | / | / | . | /
COc1ccccc1-c1noc(CCC(=O)N2CCN(c3cc(C)ccc3C)CC2)n1 | . | 56.0 | . | . | . | /
CSc1ccc(/C=N/N(C)S(=O)(=O)c2ccc(C)cc2)cc1 | . | . | 63.0 | . | . | .
CCCS(=O)(=O)NC(=O)C1(C)CCN(C(=O)CSc2ccccc2)C1 (stereo unspecified) | / | . | / | / | . | /
Cc1ccnc(NC(=O)c2cc([N+](=O)[O-])cc([N+](=O)[O-])c2)c1 | . | . | . | . | . | .
COc1ccc2c(c1)c1nnc(SC)nc1n2C | . | . | . | 48 | . | .
CC(OC(=O)Cc1n[nH]c(=O)c2ccccc12)C(=O)Nc1ccc(F)cc1 (stereo unspecified) | . | . | . | . | . | /
CCCC(c1nnnn1Cc1ccc(F)cc1)N1CCN(C2CCCCC2)CC1 (stereo unspecified) | . | . | . | . | . | 32.6
O=C(CN1CCN(S(=O)(=O)c2ccc(Br)cc2)CC1)Nc1ccc2c(c1)OCO2 | . | . | . | . | . | 31.0
COc1ccc(S(=O)(=O)N2CCCCCC2)cc1NC(=O)c1c2c(nc3ccccc13)CCN(Cc1ccccc1)C2 | . | . | . | . | . | .
COc1ccc(N2CCN(c3ccc(NC(=O)NN)cc3)CC2)cc1 | . | . | . | . | . | .
Cc1c(Cl)cccc1NC(=S)N1CCCN(Cc2ccc(F)cc2)C1 | . | . | 33 | . | . | .
c1ccc(-c2csc3ncnc(NCc4ccccn4)c23)cc1 | . | 53 | . | . | . | .
COc1cccc(OC)c1OCCCOc1ccc([N+](=O)[O-])cc1Cl | . | . | . | . | . | 17.2
CN(C)c1cc(-c2ccc(Cl)cc2)oc(=O)c1Cl | . | . | . | . | . | .
COc1ccc(Cn2c(C)c(CC(=O)Nc3ccc(Oc4cccnc4)c(C)c3)c3ccccc32)cc1 | / | . | / | / | . | /
Cc1ccc(C(=O)N2CCN(c3ccc(NC(=O)COc4ccccc4C)cc3)CC2)cc1 | . | 55 | . | . | . | .
COC(=O)[C@]12C[C@H](CC(=O)N3CCCCC3)C(=O)N(CCC3=CCCCC3)C1=C[C@H](C(C)(C)C)O[C@@H]2C | / | . | / | / | . | /
CCc1noc2cc(-c3ccccc3)n(C)c(=O)c12 | / | . | / | / | . | /
O=C(NCCN1CCC(n2c(=O)[nH]c3ccccc32)CC1)C(c1ccccc1)c1ccccc1 | / | . | / | / | . | /
O=C(NCCNc1ccc([N+](=O)[O-])cc1C(F)(F)F)c1ccccc1F | . | . | 42 | . | . | .
O=C(CN(C1CC1)S(=O)(=O)c1ccc(S(=O)(=O)NC2CCCCC2)cc1)Nc1ccccc1 | / | . | / | / | 38 | .
C=CCC[C@@H](Cc1ccc(F)cc1)C(=O)OC[C@@H](NC(=O)[C@H](CC=C)CC(=O)N(CCO)Cc1ccccc1)c1ccccc1 | . | 61 | . | . | . | /
